Consider two compounds from ChEMBL document CHEMBL4406821, “Novel dual inhibitors targeting CDK4 and VEGFR2 synergistically suppressed cancer progression and angiogenesis” (Eur J Med Chem, 2019).

Series [1] concerns MDA-MB-231. Description: Induction of cell cycle arrest in human MDA-MB-231 cells assessed as accumulation in G2/M phase at 20 to 40 nM incubated for 36 hrs by propidium iodide staining based flow cytometry. It counts as functional. The gist of the method: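 Cells were treated with graded concentrations for 36 h, then fixed overnight in 70% ice-cold ethanol at 4°C and resuspended in PBS. Staining used 50 µg/ml PI plus 5 µg/ml RNase at 37°C for 30 min. DNA content was analysed by FACS to give G0/G1, S and G2/M fractions.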
For orientation: A flow cytometer gives signals particle by particle.

Series [2] relates to HeLa. Description: Induction of apoptosis in human HeLa cells assessed as increase in early apoptotic cells at 20 to 40 nM incubated for 48 hrs by annexin V FITC and propidium iodide staining based flow cytometry. The format is functional, cell-based. The gist of the method: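 Cells were treated for 48 h, stained with FITC Annexin V and PI, and analyzed by flow cytometry to count early and late apoptotic cells.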

In series [3] the test system is MDA-MB-231. Description: Induction of apoptosis in human MDA-MB-231 cells assessed as increase in late apoptotic cells at 20 to 40 nM incubated for 48 hrs by annexin V FITC and propidium iodide staining based flow cytometry. It counts as functional, cell-based. The gist of the method:
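Annexin V-FITC/PI double staining with flow-cytometric readout. MDA-MB-231, T-47D, SiHa and HeLa cells were treated with graded concentrations for 48 h. MDA-MB-231 and T-47D were grown in DMEM and SiHa in 1640 medium, each with 10% FBS and 1% penicillin/streptomycin at 37°C under 5% CO2. Early- and late-stage apoptotic fractions were scored.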

The nature of series [4]: VRT (0 to t) in Sprague-Dawley rat at 10 mg/kg, iv by HPLC-MS analysis. It counts as ADME, organism-based. The settings on record: in vivo.
The nature of series [5]: Tmax in Sprague-Dawley rat at 10 mg/kg, iv by HPLC-MS analysis. It counts as ADME, organism-based. The note with it: in vivo.
Series [6] can be described thus: VRT (0 to t) in Sprague-Dawley rat at 10 mg/kg, po by HPLC-MS analysis. It counts as ADME, organism-based. The note with it: in vivo.
Series [7] is described as follows: Clearance in Sprague-Dawley rat at 10 mg/kg, po by HPLC-MS analysis. The settings on record: in vivo. The format is ADME, organism-based. An outline of the steps:
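Rats fitted with jugular vein catheters for serial blood sampling. Compound dissolved in saline with 5% (v/v) DMSO and given as a single 10 mg/kg dose iv or po after an overnight fast, n = 5 per group. Plasma isolated at once and measured by HPLC with tandem MS detection. Parameters derived by noncompartmental fitting.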

The target in series [8] is ALK tyrosine kinase receptor (Homo sapiens) (UniProt Q9UM73). Briefly: Inhibition of recombinant human ALK (1058 to end residues) at 1 uM using KKKSPGEYVNIEF as substrate incubated for 40 mins in presence of [gamma-33P]-ATP by scintillation counting method relative to control. The gist of the method:
(§1)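 Kinase panel profiling at 1 μM performed by Eurofins KinaseProfiler; percent inhibition reported as mean of two independent experiments.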

Series [9] addresses Bone morphogenetic protein receptor type-1B (Homo sapiens) (UniProt O00238). Briefly: Inhibition of recombinant human ALK6 (148 to end residues) at 1 uM using casein as substrate incubated for 40 mins in presence of [gamma-33P]-ATP by scintillation counting method relative to control. The gist of the method:
as §1

The target in series [10] is Casein kinase I isoform gamma-3 (Homo sapiens) (UniProt Q9Y6M4). Description: Inhibition of recombinant human CK1gamma3 (1 to 330 residues) at 1 uM using KRRRALS(p)VAS as substrate incubated for 40 mins in presence of [gamma-33P]-ATP by scintillation counting method relative to control. The gist of the method:
(§2)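 Tested at a single 1 uM in an outsourced commercial kinase-profiling panel, read as percent inhibition. Each value is the mean of two independent experiments.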

For series [11], the system named is Epidermal growth factor receptor (Homo sapiens), P00533 [L858R]. Description: Inhibition of recombinant human EGFR L858R mutant (696 to end residues) at 1 uM using poly(Glu, Tyr) 4:1 as substrate incubated for 40 mins in presence of [gamma-33P]-ATP by scintillation counting method relative to control. The gist of the method: as §1
Epidermal growth factor receptor (Homo sapiens), P00533 [L858R], sequence (P00533 whole entry L858R, the tested form may be a part): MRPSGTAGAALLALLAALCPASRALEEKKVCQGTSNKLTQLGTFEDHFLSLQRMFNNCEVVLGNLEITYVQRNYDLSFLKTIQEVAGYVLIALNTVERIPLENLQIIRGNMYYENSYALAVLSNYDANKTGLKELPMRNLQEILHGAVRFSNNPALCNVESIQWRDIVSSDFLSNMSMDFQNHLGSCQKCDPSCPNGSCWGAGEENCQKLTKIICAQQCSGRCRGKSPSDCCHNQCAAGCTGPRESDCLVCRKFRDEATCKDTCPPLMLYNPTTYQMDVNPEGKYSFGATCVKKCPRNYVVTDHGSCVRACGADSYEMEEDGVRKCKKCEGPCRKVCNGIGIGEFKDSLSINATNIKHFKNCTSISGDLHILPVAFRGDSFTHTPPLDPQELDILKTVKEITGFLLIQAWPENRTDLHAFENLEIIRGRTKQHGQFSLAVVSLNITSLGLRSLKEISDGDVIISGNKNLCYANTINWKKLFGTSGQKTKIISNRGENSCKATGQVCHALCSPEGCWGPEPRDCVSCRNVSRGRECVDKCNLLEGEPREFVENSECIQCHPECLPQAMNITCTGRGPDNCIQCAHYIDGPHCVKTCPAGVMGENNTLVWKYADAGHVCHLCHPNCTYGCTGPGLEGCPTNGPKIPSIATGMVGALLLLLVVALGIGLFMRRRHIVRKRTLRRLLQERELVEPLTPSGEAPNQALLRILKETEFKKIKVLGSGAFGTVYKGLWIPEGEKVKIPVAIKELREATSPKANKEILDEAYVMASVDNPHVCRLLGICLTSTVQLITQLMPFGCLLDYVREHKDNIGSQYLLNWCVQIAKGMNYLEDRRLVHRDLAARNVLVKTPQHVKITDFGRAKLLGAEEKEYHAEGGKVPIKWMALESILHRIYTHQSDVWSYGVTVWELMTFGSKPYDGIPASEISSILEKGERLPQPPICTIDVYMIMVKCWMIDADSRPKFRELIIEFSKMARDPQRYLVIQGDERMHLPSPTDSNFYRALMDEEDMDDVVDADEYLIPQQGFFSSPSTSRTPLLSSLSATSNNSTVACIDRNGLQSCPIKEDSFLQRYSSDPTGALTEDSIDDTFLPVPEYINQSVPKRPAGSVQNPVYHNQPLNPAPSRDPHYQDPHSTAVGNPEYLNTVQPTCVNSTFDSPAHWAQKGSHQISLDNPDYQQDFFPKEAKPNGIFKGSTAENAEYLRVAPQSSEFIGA
The target in series [12] is LIM domain kinase 2 (Homo sapiens) (UniProt P53671). Briefly: Inhibition of recombinant human LIMK2 at 1 uM incubated for 40 mins in presence of [gamma-33P]-ATP by scintillation counting method relative to control.
For series [13], the target named is Mitogen-activated protein kinase kinase kinase 9 (Homo sapiens) (UniProt P80192). Briefly: Inhibition of recombinant human MLK1 (134 to 414 residues) at 1 uM using casein as substrate incubated for 40 mins in presence of [gamma-33P]-ATP by scintillation counting method relative to control.
The target in series [14] is Serine/threonine-protein kinase MRCK beta (Homo sapiens) (UniProt Q9Y5S2). Description: Inhibition of recombinant human MRCKbeta (1 to 473 residues) at 1 uM using KKRNRTLTV as substrate incubated for 40 mins in presence of [gamma-33P]-ATP by scintillation counting method relative to control.
Serine/threonine-protein kinase MRCK beta (Homo sapiens), sequence (Q9Y5S2 whole entry, the tested form may be a part): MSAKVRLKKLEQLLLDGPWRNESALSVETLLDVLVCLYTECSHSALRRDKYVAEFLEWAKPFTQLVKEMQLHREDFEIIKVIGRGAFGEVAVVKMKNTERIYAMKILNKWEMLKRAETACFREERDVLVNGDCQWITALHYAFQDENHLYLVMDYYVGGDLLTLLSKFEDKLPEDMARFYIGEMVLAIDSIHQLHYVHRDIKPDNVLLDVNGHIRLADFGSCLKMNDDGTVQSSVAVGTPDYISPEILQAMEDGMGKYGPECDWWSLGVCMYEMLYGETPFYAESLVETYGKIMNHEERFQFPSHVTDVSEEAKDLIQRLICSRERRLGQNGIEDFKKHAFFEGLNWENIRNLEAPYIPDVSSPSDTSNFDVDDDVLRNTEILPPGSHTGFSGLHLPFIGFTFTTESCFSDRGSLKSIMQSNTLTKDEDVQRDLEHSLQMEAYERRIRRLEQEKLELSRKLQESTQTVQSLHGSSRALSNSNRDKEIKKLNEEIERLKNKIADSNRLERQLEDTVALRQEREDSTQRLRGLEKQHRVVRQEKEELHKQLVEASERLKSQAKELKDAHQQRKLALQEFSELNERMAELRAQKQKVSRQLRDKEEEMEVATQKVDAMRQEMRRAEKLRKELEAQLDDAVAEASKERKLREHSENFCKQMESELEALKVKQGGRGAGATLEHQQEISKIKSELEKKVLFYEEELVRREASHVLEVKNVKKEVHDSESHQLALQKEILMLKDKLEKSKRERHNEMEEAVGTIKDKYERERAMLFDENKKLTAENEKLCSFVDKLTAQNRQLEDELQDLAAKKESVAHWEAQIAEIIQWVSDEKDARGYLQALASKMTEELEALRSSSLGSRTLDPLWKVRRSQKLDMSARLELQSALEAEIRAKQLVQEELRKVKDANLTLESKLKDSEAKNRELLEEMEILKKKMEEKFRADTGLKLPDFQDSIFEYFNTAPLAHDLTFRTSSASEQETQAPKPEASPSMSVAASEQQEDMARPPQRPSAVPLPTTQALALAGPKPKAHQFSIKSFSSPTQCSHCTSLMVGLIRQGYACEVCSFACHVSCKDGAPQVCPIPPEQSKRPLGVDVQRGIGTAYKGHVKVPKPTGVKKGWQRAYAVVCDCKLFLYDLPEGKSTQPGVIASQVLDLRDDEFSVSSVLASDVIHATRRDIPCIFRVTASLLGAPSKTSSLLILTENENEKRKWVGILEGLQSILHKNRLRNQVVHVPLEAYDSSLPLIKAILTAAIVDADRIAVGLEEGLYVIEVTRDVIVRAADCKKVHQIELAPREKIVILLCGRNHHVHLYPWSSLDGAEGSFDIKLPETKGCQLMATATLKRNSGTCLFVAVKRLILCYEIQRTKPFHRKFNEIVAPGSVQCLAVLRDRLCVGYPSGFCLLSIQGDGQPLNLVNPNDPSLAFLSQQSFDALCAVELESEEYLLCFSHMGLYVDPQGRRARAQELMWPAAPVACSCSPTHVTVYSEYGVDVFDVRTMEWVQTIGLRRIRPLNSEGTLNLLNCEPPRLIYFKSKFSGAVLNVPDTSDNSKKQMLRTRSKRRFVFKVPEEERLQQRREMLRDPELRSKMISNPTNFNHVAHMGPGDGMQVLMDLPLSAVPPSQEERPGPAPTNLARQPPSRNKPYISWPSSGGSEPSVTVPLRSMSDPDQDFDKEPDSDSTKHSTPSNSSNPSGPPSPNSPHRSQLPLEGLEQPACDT
Series [15] deals with Tyrosine-protein kinase receptor TYRO3 (Homo sapiens) (UniProt Q06418). Briefly: Inhibition of recombinant human RSE (451 to end residues) at 1 uM using KVEKIGEGTYGVVYK as substrate incubated for 40 mins in presence of [gamma-33P]-ATP by scintillation counting method relative to control.
Series [16] has as its target Mast/stem cell growth factor receptor Kit (Homo sapiens) (UniProt P10721). Briefly: Inhibition of recombinant human cKIT (544 to end residues) at 1 uM using poly(Glu, Tyr) 4:1 as substrate incubated for 40 mins in presence of [gamma-33P]-ATP by scintillation counting method relative to control. An outline of the steps:
as §2

Series [17] relates to HeLa. Description: Induction of apoptosis in human HeLa cells assessed as decrease in Bcl2 expression at 40 to 80 nM incubated for 48 hrs by Western blot analysis. The format is functional, cell-based. An outline of the steps:
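Cells were treated for 48 h, washed three times with PBS, and lysed in RIPA buffer. Immunoblots used anti-Rb, anti-phospho-Rb, anti-Ki67 and anti-Bcl-2 (each 1:1000), with β-actin as loading control.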
On the technique in general: A western blot detects proteins with antibodies after separation by electrophoresis.

A short description of series [18]: Toxicity in BALB/c mouse assessed as effect on blood parameter by measuring MCV at 40 mg/kg, po administered once two days for 4 times by hematology analyzer. The settings on record: in vivo.
The nature of series [19]: Toxicity in BALB/c mouse assessed as effect on blood parameter by measuring MCH at 40 mg/kg, po administered once two days for 4 times by hematology analyzer. The note with it: in vivo.
Series [20] is described as follows: Toxicity in BALB/c mouse assessed as effect on blood parameter by measuring MCHC at 40 mg/kg, po administered once two days for 4 times by hematology analyzer. The note with it: in vivo.
The test system of series [21] is MDA-MB-231. Briefly: Inhibition of colony formation in human MDA-MB-231 cells at 40 nM incubated for 5 days by crystal violet staining based light microscopy. It counts as functional, cell-based. The gist of the method:
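4 × 10^3 cells per well were cultured with graded concentrations for 5 days. Cells were then fixed with 20% methanol, stained with 0.5% crystal violet and photographed by light microscopy.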

For series [22], the target named is Vascular endothelial growth factor receptor 2 (Homo sapiens, UniProt P35968). The note with it: HUVEC, 40 nM.
Vascular endothelial growth factor receptor 2, sequence (P35968 whole entry): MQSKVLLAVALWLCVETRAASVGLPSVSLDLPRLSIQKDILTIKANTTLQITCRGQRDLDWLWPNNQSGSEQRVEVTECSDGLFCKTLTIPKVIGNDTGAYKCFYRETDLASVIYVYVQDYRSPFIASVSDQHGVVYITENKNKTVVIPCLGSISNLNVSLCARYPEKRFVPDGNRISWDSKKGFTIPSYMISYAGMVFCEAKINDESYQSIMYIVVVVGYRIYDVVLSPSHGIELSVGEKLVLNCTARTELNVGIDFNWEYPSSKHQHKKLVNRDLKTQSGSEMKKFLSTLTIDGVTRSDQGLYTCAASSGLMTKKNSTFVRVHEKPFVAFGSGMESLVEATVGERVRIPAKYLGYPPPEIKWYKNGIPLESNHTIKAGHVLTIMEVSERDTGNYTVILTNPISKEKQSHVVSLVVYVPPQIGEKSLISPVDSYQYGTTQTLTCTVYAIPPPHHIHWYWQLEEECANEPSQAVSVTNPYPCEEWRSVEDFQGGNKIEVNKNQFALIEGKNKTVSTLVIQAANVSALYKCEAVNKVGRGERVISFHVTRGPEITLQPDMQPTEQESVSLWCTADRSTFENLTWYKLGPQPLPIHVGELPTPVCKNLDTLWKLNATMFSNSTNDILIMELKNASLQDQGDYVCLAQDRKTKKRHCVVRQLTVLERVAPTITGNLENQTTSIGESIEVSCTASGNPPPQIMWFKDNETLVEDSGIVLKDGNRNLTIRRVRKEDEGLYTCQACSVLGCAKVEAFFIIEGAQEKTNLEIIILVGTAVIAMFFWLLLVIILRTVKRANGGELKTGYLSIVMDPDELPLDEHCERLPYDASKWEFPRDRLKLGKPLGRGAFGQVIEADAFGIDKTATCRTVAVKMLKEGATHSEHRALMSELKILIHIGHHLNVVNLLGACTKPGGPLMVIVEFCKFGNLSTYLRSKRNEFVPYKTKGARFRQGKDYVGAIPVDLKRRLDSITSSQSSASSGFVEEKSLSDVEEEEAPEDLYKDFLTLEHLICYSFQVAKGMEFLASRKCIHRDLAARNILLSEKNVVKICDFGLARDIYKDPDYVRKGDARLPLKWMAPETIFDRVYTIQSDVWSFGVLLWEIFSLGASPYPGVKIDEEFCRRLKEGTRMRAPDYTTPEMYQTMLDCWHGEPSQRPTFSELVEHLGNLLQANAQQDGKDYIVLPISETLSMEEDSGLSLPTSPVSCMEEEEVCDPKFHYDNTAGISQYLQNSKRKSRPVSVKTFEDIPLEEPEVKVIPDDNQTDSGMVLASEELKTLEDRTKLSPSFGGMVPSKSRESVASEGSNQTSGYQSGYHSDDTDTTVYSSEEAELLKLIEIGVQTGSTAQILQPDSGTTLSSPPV

Active and inactive are the calls of the source. No cut-off for these calls is given here.

Bone morphogenetic protein receptor type-1B (Homo sapiens), sequence (O00238 whole entry): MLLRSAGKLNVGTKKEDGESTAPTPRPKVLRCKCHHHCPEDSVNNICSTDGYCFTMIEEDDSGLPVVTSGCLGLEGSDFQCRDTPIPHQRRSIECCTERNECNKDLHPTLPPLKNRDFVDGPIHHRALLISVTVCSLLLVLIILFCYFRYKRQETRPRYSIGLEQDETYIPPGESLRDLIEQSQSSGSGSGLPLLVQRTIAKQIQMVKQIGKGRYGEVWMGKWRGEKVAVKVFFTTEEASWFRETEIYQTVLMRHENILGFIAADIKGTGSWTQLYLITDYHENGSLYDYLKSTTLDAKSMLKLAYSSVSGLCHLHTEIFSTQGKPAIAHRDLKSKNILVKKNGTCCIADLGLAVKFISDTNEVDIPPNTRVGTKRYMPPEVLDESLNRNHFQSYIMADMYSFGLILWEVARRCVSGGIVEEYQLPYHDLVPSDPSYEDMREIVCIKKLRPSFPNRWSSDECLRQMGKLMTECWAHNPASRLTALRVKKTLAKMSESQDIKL

A word on the Tmax: it is the time from dosing to the highest level. In general, CL/F refers to clearance divided by bioavailability, as obtained after extravascular dosing. In general, inhibition refers to the percentage by which the read-out fell short of the control. Regarding `Cc1ccc(NC(=O)C2(C(=O)Nc3ccc(Nc4ncc(F)c(-c5cc(F)c6nc(C)n(C(C)C)c6c5)n4)cc3)CC2)cc1`, the outcome in series [1], in [2], in series [3] and in [17] was Active. Also, the “VRT(t)” value in series [4] is 2 h; in series [6], 7 h. Moreover, the Tmax in series [5] was 5 min. For the same compound, in series [7], the CL/F is 33.3 mL/min/kg. The inhibition in [8] was found to be 18%; in [9] it was 12%; in [10], 0%; in series [11], 35%; in series [12], 42%; in series [13] it was 1%. The inhibition in series [14] came to 7%; in series [15] it was 66%; in [16], 17%. Moreover, the Activity entry in [18], in series [19] and in series [20] was “Non-Toxic” throughout.

`COc1cc2nccc(Oc3ccc(NC(=O)C4(C(=O)Nc5ccc(F)cc5)CC4)cc3)c2cc1OC` [CABOZANTINIB]: the inhibition result in series [21] and in [22] was “Active” throughout.
